ChEMBL document CHEMBL4028856, “Discovery of Small Molecules Targeting the Synergy of Cardiac Transcription Factors GATA4 and NKX2-5” (J Med Chem, 2017)
Calls of active or inactive are those of the source. No cut-off for these calls is given here.

biological target: T1, GATA4/NKX2-5 (Rattus norvegicus) (UniProt P46152+O35767); assay: Inhibition of GATA4/NKX2-5 interaction in neonatal rat ventricular cardiomyocytes assessed as decrease in endothelin-1 induced mRNA level of ANP at 20 uM preincubated for 1 hr followed by endothelin-1 addition measured after 23 hrs by real-time PCR analysis; details: not given
How it was run: (§1)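 Neonatal rat ventricular myocytes (2–4-day-old Sprague-Dawley or Wistar), preplated, seeded on 6-well plates, moved to complete serum-free medium next day and cultured 24 h. Compounds (10–100 μM) added 1 h before 100 nM endothelin-1 or none; ANP and BNP mRNA quantified by RT-PCR at 24 h, normalized to 18S RNA, relative to vehicle; mean ± SD, n = 3–6.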

For `Cc1onc(-c2ccccc2)c1C(=O)Nc1ccc(C#N)c(Cl)c1`, which inhibition is on record?
Its inhibition is “Active”.

With `Cc1onc(-c2ccccc2)c1C(=O)Nc1ccc(OC(F)(F)F)cc1` as the compound, how does the inhibition read?
The inhibition was “Active”.

Which inhibition does the source give for `Cc1onc(-c2ccccc2)c1C(=O)Nc1ccc(OC(C)C)cc1` here?
The inhibition was “Active”.

For `CC(C)COC(=O)c1ccc(NC(=O)c2cccs2)cc1`, which inhibition is on record?
The inhibition was “Active”.

biological target: T2, GATA4/NKX2-5 (Mus musculus) (UniProt Q08369+P42582); assay: Activation of mouse GATA4/NKX2-5 transcriptional synergy expressed in African green monkey COS-1 cells at 10 uM measured after 30 hrs by dual luciferase reporter gene assay; assay type: cell-based; details: not given
How it was run: (§2)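 COS-1 cells co-transfected (Fugene 6, DNA:reagent 1:3) with p3xNKE-luc, Renilla pRL-TKd238 control, and pMT2-GATA4, pMT2-NKX2-5, both, or empty pMT2; DNA balanced with pMT2. Compounds added 6 h post-transfection in 0.1% DMSO, medium renewed at 24 h, lysis at 30 h. Dual-luciferase read-out, firefly/Renilla normalized to vehicle; duplicate wells.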

Which Activity does the source give for `Cc1onc(-c2ccccc2)c1C(=O)N(C1=NC(C)CS1)c1ccc(Cl)cc1` (stereo not drawn) here?
Its Activity is “Active”.

biological target: T1, GATA4/NKX2-5 (Rattus norvegicus); assay: Activation of GATA4/NKX2-5 interaction in neonatal rat ventricular cardiomyocytes assessed as increase in endothelin-1 induced mRNA level of BNP at 20 uM preincubated for 1 hr followed by endothelin-1 addition measured after 23 hrs by real-time PCR analysis relative to control; details: not given; how it was run: as §1

With `Cc1onc(-c2ccccc2)c1C(=O)N(C1=NC(C)CS1)c1ccc(Cl)cc1` (stereo not drawn) as the compound, how does the fold change (FC) read?
The fold change (FC) was 2.1.

tested on: not listed separately; assay: Induction of aggregation of compound at 30 uM by nephalometric method; details: not given

For `Cc1onc(-c2ccccc2)c1C(=O)N(C1=NC(C)CS1)c1ccc(Cl)cc1` (stereo not drawn), which Activity is on record?
Its Activity is “Active”.

tested on: not listed separately; assay: Induction of aggregation of compounds at 100 uM by nephalometric method; details: not given

For `Cc1onc(-c2ccccc2)c1C(=O)N(C1=NC(C)CS1)c1ccc(Cl)cc1` (stereo not drawn), which Activity is on record?
The Activity was “Active”.

biological target: T1, GATA4/NKX2-5 (Rattus norvegicus); assay: Activation of GATA4/NKX2-5 interaction in neonatal rat ventricular cardiomyocytes assessed as increase in basal mRNA level of ANP at 20 uM after 24 hrs by real-time PCR analysis relative to control; details: not given; how it was run: as §1

Which fold change (FC) does the source give for `Cc1onc(-c2ccccc2)c1C(=O)N(C1=NC(C)CS1)c1ccc(Cl)cc1` (stereo not drawn) here?
Its fold change (FC) is 4.6.

biological target: T2, GATA4/NKX2-5 (Mus musculus); assay: Inhibition of mouse GATA4/NKX2-5 transcriptional synergy expressed in African green monkey COS-1 cells at 20 uM measured after 30 hrs by dual luciferase reporter gene assay; assay type: cell-based; details: 5 uM, in the assay text read “5 uM” for “20 uM”; how it was run: as §2

For `CCOc1ccc(/C=C2\SC(=O)N(CC)C2=O)cc1`, which inhibition is on record?
Its inhibition is “Active”.

biological target: T1, GATA4/NKX2-5 (Rattus norvegicus); assay: Activation of GATA4/NKX2-5 interaction in neonatal rat ventricular cardiomyocytes assessed as increase in basal mRNA level of BNP at 20 uM after 24 hrs by real-time PCR analysis relative to control; details: not given; how it was run: as §1

For `Cc1onc(-c2ccccc2)c1C(=O)N(C1=NC(C)CS1)c1ccc(Cl)cc1` (stereo not drawn), which fold change (FC) is on record?
Its fold change (FC) is 6.4.

tested on: not listed separately; assay: Induction of apoptosis in endothelin-1 induced neonatal rat ventricular cardiomyocytes at 50 uM measured after 24 hrs by TUNEL assay; assay type: cell-based; details: cardiac muscle cell
How it was run: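 Neonatal rat cardiomyocytes on 8-well chamber slides treated 24 h at 50 μM; apoptotic cells detected by TUNEL with peroxidase in situ kit.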

Which Activity does the source give for `Cc1onc(-c2ccccc2)c1C(=O)N(C1=NC(C)CS1)c1ccc(Cl)cc1` (stereo not drawn) here?
Its Activity is “Non-Toxic”.

tested on: not listed separately; assay: Induction of necrosis in neonatal rat ventricular cardiomyocytes assessed as release of adenylate kinase at 50 uM measured after 24 hrs by bioluminescence assay; assay type: cell-based; details: cardiac muscle cell
How it was run: (§3)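 Neonatal rat cardiomyocytes treated 24 h at 50 μM; adenylate kinase released into medium measured by ToxiLight bioluminescence on a luminometer; relative to vehicle, mean ± SD, n = 3.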

For `Cc1onc(-c2ccccc2)c1C(=O)N(C1=NC(C)CS1)c1ccc(Cl)cc1` (stereo not drawn), which Activity is on record?
The Activity was “Non-Toxic”.

tested on: not listed separately; assay: Induction of necrosis in endothelin-1 induced neonatal rat ventricular cardiomyocytes assessed as release of adenylate kinase at 50 uM measured after 24 hrs by bioluminescence assay; assay type: cell-based; details: cardiac muscle cell; how it was run: as §3

For `Cc1onc(-c2ccccc2)c1C(=O)N(C1=NC(C)CS1)c1ccc(Cl)cc1` (stereo not drawn), which Activity is on record?
The Activity was “Non-Toxic”.

biological target: T2, GATA4/NKX2-5 (Mus musculus); assay: Activation of mouse GATA4/NKX2-5 transcriptional synergy expressed in African green monkey COS-1 cells measured after 30 hrs by dual luciferase reporter gene assay; assay type: cell-based; details: not given; how it was run: as §2

With `Cc1onc(-c2ccccc2)c1C(=O)N(C1=NC(C)CS1)c1ccc(Cl)cc1` (stereo not drawn) as the compound, how does the Ka read?
Its Ka is 7 µM.

biological target: GATA4/NKX2-5 (Mus musculus, UniProt P42582+Q08369); assay: Inhibition of mouse GATA4/NKX2-5 transcriptional synergy expressed in African green monkey COS-1 cells measured after 30 hrs by dual luciferase reporter gene assay; assay type: cell-based; details: not given; how it was run: as §2
Sequence (Q08369 whole entry): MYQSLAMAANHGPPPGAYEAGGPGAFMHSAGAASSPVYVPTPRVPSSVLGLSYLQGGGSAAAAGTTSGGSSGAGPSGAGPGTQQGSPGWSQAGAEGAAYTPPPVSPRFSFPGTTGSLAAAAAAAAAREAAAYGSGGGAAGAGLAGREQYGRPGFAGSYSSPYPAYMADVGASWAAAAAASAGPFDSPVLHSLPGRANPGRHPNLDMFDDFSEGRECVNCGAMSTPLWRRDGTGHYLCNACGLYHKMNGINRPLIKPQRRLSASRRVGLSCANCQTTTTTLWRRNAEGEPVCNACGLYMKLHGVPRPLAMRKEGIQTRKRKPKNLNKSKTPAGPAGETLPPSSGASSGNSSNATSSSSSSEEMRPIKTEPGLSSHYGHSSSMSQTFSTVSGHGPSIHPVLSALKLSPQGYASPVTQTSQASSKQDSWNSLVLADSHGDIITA
Sequence (P42582 whole entry): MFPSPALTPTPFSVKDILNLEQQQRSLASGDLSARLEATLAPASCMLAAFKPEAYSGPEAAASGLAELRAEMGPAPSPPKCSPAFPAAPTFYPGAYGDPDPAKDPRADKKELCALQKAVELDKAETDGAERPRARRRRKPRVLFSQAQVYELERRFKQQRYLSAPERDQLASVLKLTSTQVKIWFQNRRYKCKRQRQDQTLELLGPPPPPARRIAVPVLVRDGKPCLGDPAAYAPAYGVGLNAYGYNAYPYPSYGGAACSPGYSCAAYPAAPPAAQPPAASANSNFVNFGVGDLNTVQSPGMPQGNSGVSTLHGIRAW

Which IC50 does the source give for `Fc1cccc(/C=N/n2c(S)nnc2-c2ccccc2)c1` here?
The IC50 was over 50 µM.

For `Sc1nnc(-c2ccccc2)n1/N=C/c1ccc(OC2CCCC2)cc1`, which IC50 is on record?
The IC50 was 37 µM.

Which IC50 does the source give for `CC(C)CNC(=O)c1ccc(NC(=O)C2CC2)cc1` here?
The IC50 was 23 µM.

For `CCC(CC)C(=O)Nc1ccc(C(=O)NCC(C)C)cc1`, which IC50 is on record?
Its IC50 is over 50 µM.

For `Cc1ccc(C(=O)Nc2ccc(C(=O)OCC(C)C)cc2)cc1C`, which IC50 is on record?
Its IC50 is over 50 µM.

With `CC(C)c1ccc(/C=N/n2c(S)nnc2-c2cccnc2)cc1` as the compound, how does the IC50 read?
The IC50 was over 50 µM.

With `CCCOc1ccc(NC(=O)c2c(-c3ccccc3)noc2C)cc1` as the compound, how does the IC50 read?
Its IC50 is over 50 µM.

With `Cc1onc(-c2ccccc2)c1C(=O)Nc1ccc(C(C)(C)C)cc1` as the compound, how does the IC50 read?
The IC50 was 18 µM.

For `Cc1onc(-c2ccccc2Cl)c1C(=O)Nc1ccc(C(C)(C)C)cc1`, which IC50 is on record?
The IC50 was 22 µM.

For `Cc1onc(-c2ccccc2)c1C(=O)Nc1ccc(S(=O)(=O)N2CCOCC2)cc1`, which IC50 is on record?
The IC50 was over 50 µM.

With `CCNc1ccc(NC(=O)c2c(-c3ccccc3)noc2CO)cc1` as the compound, how does the IC50 read?
Its IC50 is over 50 µM.

For `CCOc1ccccc1/C=N/n1c(S)nnc1-c1ccccc1`, which IC50 is on record?
The IC50 was 8 µM.

For `Cc1onc(-c2ccccc2)c1C(=O)Nc1ccc(N2CCOCC2)cc1`, which IC50 is on record?
The IC50 was over 50 µM.

For `Cc1onc(-c2ccccc2)c1C(=O)Nc1ccc(C#N)c(Cl)c1`, which IC50 is on record?
Its IC50 is 16 µM.

For `CCC(C)c1ccc(NC(=O)c2c(-c3ccccc3)noc2C)cc1` (stereo not drawn), which IC50 is on record?
Its IC50 is 32 µM.

With `Cc1onc(-c2ccccc2)c1C(=O)Nc1ccc(-n2cnnn2)cc1` as the compound, how does the IC50 read?
The IC50 was over 50 µM.

Which IC50 does the source give for `Cc1onc(-c2ccccc2)c1C(=O)Nc1ccc(OC(F)(F)F)cc1` here?
Its IC50 is 11 µM.

With `CCCCOc1ccc(/C=N/n2c(S)nnc2CC)cc1` as the compound, how does the IC50 read?
The IC50 was over 50 µM.

With `Cc1onc(-c2ccccc2)c1C(=O)Nc1ccc(C(=O)OC(C)C)cc1` as the compound, how does the IC50 read?
Its IC50 is 20 µM.

Which IC50 does the source give for `CN(C)c1ccc(/C=N/n2c(S)nnc2-c2ccncc2)cc1` here?
Its IC50 is 7 µM.

Which IC50 does the source give for `CCN(CC)c1ccc(/C=N/n2c(S)nnc2-c2ccccc2)c(OC)c1` here?
Its IC50 is over 50 µM.

With `COc1ccc(/C=N/n2c(SC)nnc2-c2ccccc2)cc1C` as the compound, how does the IC50 read?
The IC50 was 24 µM.

For `CC(C)CNC(=O)c1ccc(NC(=O)c2ccccc2)cc1`, which IC50 is on record?
The IC50 was over 50 µM.

For `COc1cccc(C(=O)Nc2ccc(C(=O)NCC(C)C)cc2)c1`, which IC50 is on record?
Its IC50 is over 50 µM.

Which IC50 does the source give for `CC(C)CNC(=O)c1ccc(NC(=O)c2cccs2)cc1` here?
The IC50 was over 50 µM.

With `CC(C)COC(=O)c1ccc(NC(=O)COc2ccccc2Cl)cc1` as the compound, how does the IC50 read?
The IC50 was over 50 µM.

For `CCN(CC)c1ccc(/C=N/n2c(S)nnc2C2CCCCC2)cc1`, which IC50 is on record?
The IC50 was 6 µM.

Which IC50 does the source give for `CCOc1ccc(/C=N/n2c(SC)nnc2-c2ccccc2)cc1OCC` here?
The IC50 was 30 µM.

Which IC50 does the source give for `COc1ccc(/C=N/n2c(S)nnc2C2CCCCC2)cc1OCc1ccccc1` here?
Its IC50 is 10 µM.

For `Cc1onc(-c2ccccc2)c1C(=O)Nc1ccc(-c2nnc3n2CCCCC3)cc1`, which IC50 is on record?
The IC50 was 20 µM.

With `O=C(O)/C(=C/c1ccccc1)c1c(F)c(F)c(F)c(F)c1F` as the compound, how does the IC50 read?
The IC50 was 50 µM.

Which IC50 does the source give for `CCCOC(=O)c1ccc(NC(=O)c2c(-c3ccccc3)noc2C)cc1` here?
Its IC50 is over 50 µM.

For `Cc1onc(-c2ccccc2)c1C(=O)Nc1ccc(S(=O)(=O)Nc2ncccn2)cc1`, which IC50 is on record?
Its IC50 is 28 µM.

For `Cc1onc(-c2ccccc2Cl)c1C(=O)Nc1ccc(N2CCOCC2)cc1`, which IC50 is on record?
Its IC50 is 38 µM.

With `CCOc1ccc(/C=C2\SC(=O)N(CC)C2=O)cc1` as the compound, how does the IC50 read?
Its IC50 is 5 µM.

Which IC50 does the source give for `Cc1onc(-c2ccccc2)c1C(=O)Nc1ccc(OC(C)C)cc1` here?
Its IC50 is 13 µM.

For `CC(C)COC(=O)c1ccc(NC(=O)c2cccs2)cc1`, which IC50 is on record?
Its IC50 is 9 µM.

biological target: T1, GATA4/NKX2-5 (Rattus norvegicus); assay: Inhibition of GATA4/NKX2-5 interaction in neonatal rat ventricular cardiomyocytes assessed as decrease in endothelin-1 induced mRNA level of BNP at 20 uM preincubated for 1 hr followed by endothelin-1 addition measured after 23 hrs by real-time PCR analysis; details: not given; how it was run: as §1

Which inhibition does the source give for `Cc1onc(-c2ccccc2)c1C(=O)Nc1ccc(OC(F)(F)F)cc1` here?
The inhibition was “Active”.
